Results: ChEMBL document CHEMBL4411287, “Discovery and optimization of a series of 3-substituted indazole derivatives as multi-target kinase inhibitors for the treatment of lung squamous cell carcinoma” (Eur J Med Chem, 2019)
In brackets after ≈: the same amount, converted by molar mass.

Legend:
[1] = Solubility of compound; type: physicochemical
[2] = molecular target: Tyrosine-protein kinase receptor UFO (Homo sapiens) (UniProt P30530); experiment: Inhibition of AXL (unknown origin) at 1000 nM relative to control
Tyrosine-protein kinase receptor UFO (Homo sapiens), sequence (P30530 whole entry): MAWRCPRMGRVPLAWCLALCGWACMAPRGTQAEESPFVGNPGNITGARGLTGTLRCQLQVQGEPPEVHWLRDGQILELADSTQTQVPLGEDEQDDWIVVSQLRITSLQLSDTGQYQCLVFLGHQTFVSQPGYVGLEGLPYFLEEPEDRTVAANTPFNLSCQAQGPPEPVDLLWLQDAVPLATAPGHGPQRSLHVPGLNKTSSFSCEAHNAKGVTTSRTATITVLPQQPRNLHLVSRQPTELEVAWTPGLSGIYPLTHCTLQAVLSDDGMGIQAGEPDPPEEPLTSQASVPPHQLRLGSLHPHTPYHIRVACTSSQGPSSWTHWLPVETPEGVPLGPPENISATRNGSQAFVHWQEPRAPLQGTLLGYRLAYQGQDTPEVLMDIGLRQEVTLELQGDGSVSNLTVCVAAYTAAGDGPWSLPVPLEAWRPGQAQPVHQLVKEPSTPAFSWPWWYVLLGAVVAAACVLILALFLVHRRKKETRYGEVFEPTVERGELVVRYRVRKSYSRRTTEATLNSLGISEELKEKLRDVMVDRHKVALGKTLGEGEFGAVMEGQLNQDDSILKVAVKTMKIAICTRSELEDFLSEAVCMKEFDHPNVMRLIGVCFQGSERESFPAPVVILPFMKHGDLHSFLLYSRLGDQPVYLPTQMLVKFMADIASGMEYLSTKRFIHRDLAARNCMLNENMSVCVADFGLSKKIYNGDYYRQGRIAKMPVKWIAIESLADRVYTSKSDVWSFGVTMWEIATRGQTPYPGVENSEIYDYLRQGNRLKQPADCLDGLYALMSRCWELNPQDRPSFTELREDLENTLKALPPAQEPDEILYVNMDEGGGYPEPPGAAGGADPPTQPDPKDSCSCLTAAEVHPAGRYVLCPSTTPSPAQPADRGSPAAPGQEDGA

[3] = molecular target: Proto-oncogene tyrosine-protein kinase Src (Homo sapiens) (UniProt P12931); experiment: Inhibition of c-Src (unknown origin) at 1000 nM relative to control
Method in brief: (§1)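 ELISA with purified recombinant kinase on plates precoated with poly(Glu,Tyr) 4:1 at 20 µg/mL. ATP 10 µM in HEPES pH 7.4 buffer with MgCl2, MnCl2, Na3VO4 and DTT. Run 60 min at 37 °C. Detected with anti-phosphotyrosine PY99, HRP secondary antibody and o-phenylenediamine, read at 490 nm. Inhibition % = [1 − A490/A490 control]×100. 1% DMSO as negative control.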

[4] = molecular target: Macrophage colony-stimulating factor 1 receptor (Homo sapiens) (UniProt P07333); experiment: Inhibition of CSF-1R (unknown origin) at 1000 nM relative to control
[5] = molecular target: Cyclin-dependent kinase 4 (Homo sapiens) (UniProt P11802); experiment: Inhibition of CDK4 (unknown origin) at 1000 nM relative to control
Cyclin-dependent kinase 4 (Homo sapiens), sequence (P11802 whole entry): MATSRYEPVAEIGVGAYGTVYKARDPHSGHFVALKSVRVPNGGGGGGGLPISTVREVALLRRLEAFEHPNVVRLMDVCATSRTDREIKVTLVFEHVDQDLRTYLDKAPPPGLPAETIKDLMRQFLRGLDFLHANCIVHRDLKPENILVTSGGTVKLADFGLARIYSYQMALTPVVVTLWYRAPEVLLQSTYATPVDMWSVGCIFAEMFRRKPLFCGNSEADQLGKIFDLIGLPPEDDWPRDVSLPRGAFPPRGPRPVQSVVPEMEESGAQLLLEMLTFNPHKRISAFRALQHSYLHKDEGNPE

[6] = molecular target: Receptor tyrosine-protein kinase erbB-4 (Homo sapiens) (UniProt Q15303); experiment: Inhibition of ErbB4 (unknown origin) at 1000 nM relative to control
Method in brief: (§2)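 Purified recombinant kinase domains run in ELISA on precoated poly(Glu,Tyr) 4:1 (20 µg/mL) with 10 µM ATP in 50 mM HEPES pH 7.4, 50 mM MgCl2, 0.5 mM MnCl2, 0.2 mM Na3VO4, 1 mM DTT; 1% DMSO control; 60 min at 37 °C. Phosphotyrosine read by PY99 antibody, HRP anti-mouse IgG, OPD/H2O2 at 490 nm; inhibition = [1−A490/A490control]×100%; two separate experiments.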

[7] = molecular target: Fibroblast growth factor receptor 2 (Homo sapiens) (UniProt P21802); experiment: Inhibition of FGFR2 (unknown origin) at 1000 nM relative to control; method in brief: as §2
Fibroblast growth factor receptor 2 (Homo sapiens), sequence (P21802 22-821 limits assumed): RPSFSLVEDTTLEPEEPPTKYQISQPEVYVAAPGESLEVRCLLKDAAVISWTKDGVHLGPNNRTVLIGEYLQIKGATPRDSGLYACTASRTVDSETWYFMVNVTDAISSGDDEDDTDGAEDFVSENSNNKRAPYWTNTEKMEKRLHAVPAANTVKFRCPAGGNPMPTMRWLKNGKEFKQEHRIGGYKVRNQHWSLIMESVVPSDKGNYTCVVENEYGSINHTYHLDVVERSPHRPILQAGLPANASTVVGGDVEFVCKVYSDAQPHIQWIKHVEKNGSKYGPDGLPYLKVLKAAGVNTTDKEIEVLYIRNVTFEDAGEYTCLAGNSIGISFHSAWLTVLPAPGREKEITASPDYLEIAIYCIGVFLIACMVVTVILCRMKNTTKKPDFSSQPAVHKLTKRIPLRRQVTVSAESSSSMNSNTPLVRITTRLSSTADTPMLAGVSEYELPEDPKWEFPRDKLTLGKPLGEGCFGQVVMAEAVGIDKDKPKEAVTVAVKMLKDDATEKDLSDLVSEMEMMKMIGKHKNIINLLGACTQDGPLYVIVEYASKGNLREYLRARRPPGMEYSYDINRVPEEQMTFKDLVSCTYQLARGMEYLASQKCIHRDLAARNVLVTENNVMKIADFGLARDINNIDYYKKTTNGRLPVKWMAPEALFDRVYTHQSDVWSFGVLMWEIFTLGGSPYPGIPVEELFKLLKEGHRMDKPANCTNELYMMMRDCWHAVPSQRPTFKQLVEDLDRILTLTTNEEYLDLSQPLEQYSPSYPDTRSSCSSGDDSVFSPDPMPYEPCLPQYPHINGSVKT

[8] = molecular target: Fibroblast growth factor receptor 4 (Homo sapiens) (UniProt P22455); experiment: Inhibition of FGFR4 (unknown origin) at 1000 nM relative to control; method in brief: as §2
[9] = molecular target: Receptor-type tyrosine-protein kinase FLT3 (Homo sapiens) (UniProt P36888); experiment: Inhibition of FLT-3 (unknown origin) at 1000 nM relative to control; method in brief: as §2
Receptor-type tyrosine-protein kinase FLT3 (Homo sapiens), sequence (P36888 whole entry): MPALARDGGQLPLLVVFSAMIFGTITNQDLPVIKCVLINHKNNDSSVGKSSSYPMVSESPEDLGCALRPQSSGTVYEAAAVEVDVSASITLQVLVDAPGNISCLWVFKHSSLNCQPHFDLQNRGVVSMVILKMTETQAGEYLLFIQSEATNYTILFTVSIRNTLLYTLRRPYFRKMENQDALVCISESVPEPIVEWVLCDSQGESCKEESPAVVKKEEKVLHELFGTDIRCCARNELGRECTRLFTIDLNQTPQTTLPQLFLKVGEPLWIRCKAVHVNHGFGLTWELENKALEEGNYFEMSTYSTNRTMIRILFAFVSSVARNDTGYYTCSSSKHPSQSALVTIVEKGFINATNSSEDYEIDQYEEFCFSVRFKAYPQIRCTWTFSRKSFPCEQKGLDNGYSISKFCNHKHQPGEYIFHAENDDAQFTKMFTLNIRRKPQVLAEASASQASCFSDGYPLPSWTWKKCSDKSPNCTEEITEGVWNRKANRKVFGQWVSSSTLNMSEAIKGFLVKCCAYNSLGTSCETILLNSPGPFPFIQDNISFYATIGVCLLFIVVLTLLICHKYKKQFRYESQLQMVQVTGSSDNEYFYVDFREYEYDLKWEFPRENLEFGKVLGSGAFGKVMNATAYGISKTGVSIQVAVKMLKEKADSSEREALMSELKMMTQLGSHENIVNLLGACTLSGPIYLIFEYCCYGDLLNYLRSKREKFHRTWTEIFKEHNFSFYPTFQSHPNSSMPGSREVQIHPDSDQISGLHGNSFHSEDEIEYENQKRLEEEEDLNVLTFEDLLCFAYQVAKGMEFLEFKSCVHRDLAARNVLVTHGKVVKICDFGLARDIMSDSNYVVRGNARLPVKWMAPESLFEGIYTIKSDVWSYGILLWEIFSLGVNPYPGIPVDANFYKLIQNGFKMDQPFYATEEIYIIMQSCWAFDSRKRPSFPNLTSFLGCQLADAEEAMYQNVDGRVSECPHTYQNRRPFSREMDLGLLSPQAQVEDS

[10] = molecular target: Tyrosine-protein kinase JAK1 (Homo sapiens) (UniProt P23458); experiment: Inhibition of JAK1 (unknown origin) at 1000 nM relative to control; method in brief: as §2
Tyrosine-protein kinase JAK1 (Homo sapiens), sequence (P23458 whole entry): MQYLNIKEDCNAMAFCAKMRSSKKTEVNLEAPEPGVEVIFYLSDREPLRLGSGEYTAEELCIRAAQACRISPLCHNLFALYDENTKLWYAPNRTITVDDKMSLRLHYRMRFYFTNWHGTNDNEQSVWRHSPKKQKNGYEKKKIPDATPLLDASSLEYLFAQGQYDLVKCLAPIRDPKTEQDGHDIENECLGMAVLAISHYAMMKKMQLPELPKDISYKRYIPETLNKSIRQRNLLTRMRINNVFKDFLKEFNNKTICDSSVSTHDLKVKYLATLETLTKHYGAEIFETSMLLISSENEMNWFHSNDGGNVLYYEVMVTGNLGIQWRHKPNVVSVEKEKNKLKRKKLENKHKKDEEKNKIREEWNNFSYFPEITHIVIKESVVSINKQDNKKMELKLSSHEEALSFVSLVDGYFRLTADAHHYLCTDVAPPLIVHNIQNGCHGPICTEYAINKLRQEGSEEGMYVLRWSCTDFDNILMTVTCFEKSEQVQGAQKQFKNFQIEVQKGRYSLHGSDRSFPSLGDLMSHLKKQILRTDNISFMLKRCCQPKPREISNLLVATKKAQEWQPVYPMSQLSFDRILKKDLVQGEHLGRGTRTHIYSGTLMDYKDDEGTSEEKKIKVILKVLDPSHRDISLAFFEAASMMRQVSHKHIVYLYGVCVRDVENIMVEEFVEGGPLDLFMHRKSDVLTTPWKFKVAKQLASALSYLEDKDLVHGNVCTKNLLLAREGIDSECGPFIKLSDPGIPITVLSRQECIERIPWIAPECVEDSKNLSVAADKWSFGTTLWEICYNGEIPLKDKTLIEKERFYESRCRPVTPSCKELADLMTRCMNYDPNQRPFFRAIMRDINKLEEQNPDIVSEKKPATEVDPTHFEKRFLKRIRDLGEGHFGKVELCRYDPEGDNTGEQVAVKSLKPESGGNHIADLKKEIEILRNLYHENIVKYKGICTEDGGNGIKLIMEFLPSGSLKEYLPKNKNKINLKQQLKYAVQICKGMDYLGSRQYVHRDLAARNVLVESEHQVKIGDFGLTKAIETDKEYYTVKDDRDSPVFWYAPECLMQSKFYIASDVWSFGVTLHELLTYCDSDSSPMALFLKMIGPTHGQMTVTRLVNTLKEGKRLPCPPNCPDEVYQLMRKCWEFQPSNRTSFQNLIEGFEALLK

[11] = molecular target: Platelet-derived growth factor receptor beta (Homo sapiens) (UniProt P09619); experiment: Inhibition of PDGFR-beta (unknown origin) at 1000 nM relative to control; method in brief: as §1
[12] = molecular target: Vascular endothelial growth factor receptor 2 (Homo sapiens) (UniProt P35968); experiment: Inhibition of VEGFR2 (unknown origin) at 1000 nM relative to control; method in brief: as §1
[13] = molecular target: Tyrosine-protein kinase receptor UFO (Homo sapiens) (UniProt P30530); experiment: Inhibition of AXL (unknown origin) at 100 nM relative to control
[14] = molecular target: Tyrosine-protein kinase BTK (Homo sapiens) (UniProt Q06187); experiment: Inhibition of BTK (unknown origin) at 100 nM relative to control
Tyrosine-protein kinase BTK (Homo sapiens), sequence (Q06187 whole entry): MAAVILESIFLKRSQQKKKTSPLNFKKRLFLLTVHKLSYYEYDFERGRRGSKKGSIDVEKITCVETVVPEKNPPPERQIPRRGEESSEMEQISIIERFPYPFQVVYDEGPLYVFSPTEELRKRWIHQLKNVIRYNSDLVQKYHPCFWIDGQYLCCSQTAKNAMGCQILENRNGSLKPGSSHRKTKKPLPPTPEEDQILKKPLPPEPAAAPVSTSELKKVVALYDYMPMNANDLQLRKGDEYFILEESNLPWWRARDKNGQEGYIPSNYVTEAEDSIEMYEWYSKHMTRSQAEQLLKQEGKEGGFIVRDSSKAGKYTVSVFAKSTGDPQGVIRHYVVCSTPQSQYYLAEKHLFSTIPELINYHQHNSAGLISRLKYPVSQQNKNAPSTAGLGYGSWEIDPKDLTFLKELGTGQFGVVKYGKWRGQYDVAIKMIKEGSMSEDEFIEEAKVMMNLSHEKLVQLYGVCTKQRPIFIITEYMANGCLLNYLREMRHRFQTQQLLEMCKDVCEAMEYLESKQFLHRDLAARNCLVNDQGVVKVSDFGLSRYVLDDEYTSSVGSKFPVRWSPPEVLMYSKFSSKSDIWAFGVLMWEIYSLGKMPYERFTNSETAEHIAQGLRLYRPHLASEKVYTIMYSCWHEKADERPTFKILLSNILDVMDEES

[15] = molecular target: Macrophage colony-stimulating factor 1 receptor (Homo sapiens) (UniProt P07333); experiment: Inhibition of CSF-1R (unknown origin) at 100 nM relative to control
[16] = molecular target: Cyclin-dependent kinase 4 (Homo sapiens) (UniProt P11802); experiment: Inhibition of CDK4 (unknown origin) at 100 nM relative to control
[17] = molecular target: Receptor tyrosine-protein kinase erbB-2 (Homo sapiens) (UniProt P04626); experiment: Inhibition of ErbB2 (unknown origin) at 100 nM relative to control; method in brief: as §2
[18] = molecular target: Receptor tyrosine-protein kinase erbB-4 (Homo sapiens) (UniProt Q15303); experiment: Inhibition of ErbB4 (unknown origin) at 100 nM relative to control; method in brief: as §2
[19] = molecular target: Receptor-type tyrosine-protein kinase FLT3 (Homo sapiens) (UniProt P36888); experiment: Inhibition of FLT-3 (unknown origin) at 100 nM relative to control; method in brief: as §2
[20] = molecular target: Tyrosine-protein kinase JAK1 (Homo sapiens) (UniProt P23458); experiment: Inhibition of JAK1 (unknown origin) at 100 nM relative to control; method in brief: as §2
[21] = molecular target: Tyrosine-protein kinase JAK2 (Homo sapiens) (UniProt O60674); experiment: Inhibition of JAK2 (unknown origin) at 100 nM relative to control; method in brief: as §2
[22] = molecular target: Tyrosine-protein kinase ABL1 (Homo sapiens) (UniProt P00519); experiment: Inhibition of ABL (unknown origin) at 10 nM relative to control
[23] = molecular target: Tyrosine-protein kinase BTK (Homo sapiens) (UniProt Q06187); experiment: Inhibition of BTK (unknown origin) at 10 nM relative to control
[24] = molecular target: Focal adhesion kinase 1 (Homo sapiens) (UniProt Q05397); experiment: Inhibition of FAK (unknown origin) at 10 nM relative to control; method in brief: as §2
[25] = molecular target: Tyrosine-protein kinase JAK1 (Homo sapiens) (UniProt P23458); experiment: Inhibition of JAK1 (unknown origin) at 10 nM relative to control; method in brief: as §2
[26] = molecular target: Tyrosine-protein kinase JAK2 (Homo sapiens) (UniProt O60674); experiment: Inhibition of JAK2 (unknown origin) at 10 nM relative to control; method in brief: as §2
[27] = molecular target: Platelet-derived growth factor receptor alpha (Homo sapiens) (UniProt P16234); experiment: Inhibition of PDGFR-alpha (unknown origin) at 10 nM relative to control; method in brief: as §2
[28] = molecular target: Fibroblast growth factor receptor 2 (Homo sapiens) (UniProt P21802); experiment: Inhibition of FGFR2 phosphorylation in human SNU-16 cells after 2 hrs by Western blot analysis; type: cell-based
Method in brief: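 SNU-16 cells exposed to compound for 2 h at 37 °C, lysed in 1× SDS sample buffer, resolved by 10% SDS-PAGE and blotted to nitrocellulose; probed for phospho-FGFR, FGFR2, phospho-ERK, ERK and GAPDH, then HRP anti-rabbit or anti-mouse IgG; enhanced chemiluminescence detection.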

KG-1 = experiment: Antiproliferative activity against FGFR1 fused human KG1 cells after 72 hrs by CCK8 assay; type: functional, cell-based; conditions: KG-1, 72 h
Method in brief: (§3)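 Cells seeded at low density in growth medium and compounds added the next day. Incubated 72 h, then proliferation read by sulforhodamine B, MTT or CCK-8. IC50 obtained by four-parameter concentration-response curve fitting.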

SNU-16 = experiment: Antiproliferative activity against FGFR2 amplified human SNU16 cells after 72 hrs by CCK8 assay; type: functional, cell-based; conditions: SNU-16, 72 h; method in brief: as §3
NCI-H2286 = experiment: Antiproliferative activity against human NCI-H2286 cells harboring DDR2 mutation after 72 hrs by CCK8 assay; type: functional, cell-based; conditions: NCI-H2286, 72 h; method in brief: as §3
NCI-H1581 = experiment: Antitumor activity against human NCI-H1581 cells xenografted in nude mouse assessed as tumor growth inhibition at 10 mg/kg, po qd for 7 to 10 days relative to control; type: functional; conditions: read-out: TGI
Method in brief: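 Female nude mice, 4-6 weeks old. NCI-H1581 cells (5×10^6 in 200 µL) injected s.c., grown to 700-800 mm³, then 1-mm³ fragments implanted s.c. by trocar. At 100-150 mm³ animals were randomized (vehicle n=12, treated n=6) and dosed orally once daily for 7 days. Tumours measured twice weekly, volume = length×width²/2. TGI calculated from change in tumour volume versus vehicle on the final day, with Student's t-test.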

solubility [1]: 2 µM (≈ 1 µg/mL) | inhibition [2]: 99.8% | inhibition [3]: 96.8% | inhibition [4]: 94.2% | inhibition [5]: 0.9% | inhibition [6]: 36.9% | inhibition [7]: 100% | inhibition [8]: 72.4% | inhibition [9]: 86.2% | inhibition [10]: 31.2% | inhibition [11]: 100% | inhibition [12]: 100% | inhibition [13]: 72.6% | inhibition [14]: 47.1% | inhibition [15]: 83.4% | inhibition [16]: 6.8% | inhibition [17]: 5.6% | inhibition [18]: 0% | inhibition [19]: 80.6% | inhibition [20]: 13.1% | inhibition [21]: 2.5% | inhibition [22]: 22% | inhibition [23]: 32% | inhibition [24]: 1.1% | inhibition [25]: 0.2% | inhibition [26]: 5.4% | inhibition [27]: 59.7% | inhibition [28]: Dose-dependent effect | IC50 (SNU-16): 93.4 nM | IC50 (NCI-H2286): 93 nM
Structure (SMILES): Cc1ccc(C(=O)Nc2cccc(C(F)(F)F)c2)cc1-c1ccc2c(-c3cnn(C4CC4)c3)n[nH]c2c1
IC50 (KG-1): 108 nM | inhibition in vivo at 10 mg/kg (NCI-H1581): 59.7%
